iPSC survival up: enhancers of human iPSC single-cell survival | hiPSC single-cell survival, ATPlite luminescence; 100% = ROCK inhibitor wells, 0% = DMSO | survival enhancement, % at 20 µM | actives 0.044% (n = 360,000) | AID 602274; in the data active = survival enhancement above about 18%;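 note: cells exposed to compounds for 16 hours before the ATP read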
SKN-1 inh: C. elegans SKN-1 inhibition; C. elegans VP596 Pgst-4::GFP/RFP ratio, acrylamide-induced, 24 h; inhibition, % at 21.8 µM; actives 0.49% (n = 360,000);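 active = interference check ratio from 0.5 to 1.5 plus GFP to RFP signal ratio inhibition reaching or exceeding a fixed threshold, cut at about 30% in these data, passing the limit was not always enough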
DAGLB inh: blocks human DAGLB lipase activity | HEK293T DAGLB membrane lysate, EnzChek fluorogenic substrate | inhibition, % at 5.17 µM | actives 0.059% (n = 340,000); in the data active = inhibition above about 34%
Cneo AK release: Cryptococcus neoformans lysis via adenylate kinase release | actives 0.2% (n = 360,000) | C. neoformans lysis, adenylate kinase release luminescence, 4 h; normalised: neutral wells 0, clomiphene wells 100 | lysis activity, % at 15 µM;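 active = mean lysis activity across replicates of at least 80%, whatever share of replicates individually reach that level; inactive = mean lysis activity below 80%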
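Test system: log-phase Cryptococcus neoformans yeast cells. Input: 5 × 10^6 yeast cells/mL. Medium: fresh YPD growth medium. Doses: single dose. Incubation: static 4 h at 37 °C with compound, 1 h detection. Measured by: luminescent adenylate kinase detection reagent. Read-out: signal increase indicating cell lysis. Benchmarks: Clomiphene.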
Ecoli rRNA inh: selective bacterial rRNA inhibition in E. coli; actives 1.6% (n = 350,000); GFP signal change (wild-type ribosome), % (concentration not given with the values); E. coli WT GFP vs humanized-ribosome RFP mutants, fluorescence, 24 h; active compounds read low; DMSO median 0, no signal -100;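 active = significant combined selectivity score with lowered wild-type GFP, culture density cut under 30%, mutant RFP and density less affected; inactive = any of these conditions unmet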
MT1-MMP act inh: MT1-MMP (human) activation inhibition. actives 0.061% (n = 360,000). HT1080 RFP-PRO-GFP cells, GFP/RFP ratio fluorescence, overnight; percent of plate control window, DMSO zero. AID 651647. GFP/RFP ratio change, % at 20 µM. P50281;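 active = GFP/RFP ratio change of at least 30% with cell ATP level not reduced by more than half and red fluorescence within 50% of control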
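Test system: HT1080 RFP-PRO-GFP cells; Benchmarks: DMSO and RFP-L50D-GFP cell wells; Timing: cells overnight before dosing, compound overnight, 37 °C, 5% CO2; Compound: one 20 µM compound dose with 1% DMSO; Read-out: GFP/RFP fluorescence ratio.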
Numbers stand for hits; i = inactive; nt = no result shown; ! = not confirmed by another sample. Hits are enriched below; roughly 1.8% of the tested compounds scored in any of these assays.

SMILES	iPSC survival up	SKN-1 inh	DAGLB inh	Cneo AK release	Ecoli rRNA inh	MT1-MMP act inh
CC=Cc1ccc2n(c1=O)C[C@H]1[C@H](CO)[C@@H](C(=O)NCc3ccc4c(c3)OCO4)[C@@H]2N1C(=O)C1CC1 (mixture of isomers)	nt	nt	nt	104	i	nt
Cc1cc(C)nc(SCC(=O)Nc2ccc3c(c2)OCO3)n1	i	i	i	i	i	i
CC(=O)c1cccc(NC(=O)COC(=O)c2n[nH]c3ccccc23)c1	i	i	i	nt	-23	i
C[C@@H]1CN([C@@H](C)CO)C(=O)Cc2cc(NS(=O)(=O)c3cn(C)cn3)ccc2O[C@@H]1CN(C)Cc1ccc(Oc2ccccc2)cc1	nt	nt	nt	i	i	nt
COC(=O)c1ccc(CN2CCCC(CO)(Cc3ccccc3F)C2)cc1 (stereo not drawn)	i	i	i	i	-20.0	i
Cc1ccc(F)cc1NC(=O)N1CCN(c2ccnc3cc(Cl)ccc23)CC1	i	i	i	i	i	i
Cc1noc(C)c1NC(=O)Nc1ccc2c(c1)CC(=O)N([C@@H](C)CO)C[C@@H](C)[C@H](CN(C)S(=O)(=O)c1ccccc1)O2	nt	nt	nt	i	i	nt
O=[N+]([O-])c1c(C(Cl)Cl)nn(-c2ccccc2)c1N1CCCC1	i	i	i	i	-43	i
N/C(=N\OC(=O)c1cc(Br)ccc1Cl)c1ccccn1	i	47.2	i	nt	i	i
CCCCCCN1C=C/C(=C\C=C(C#N)C#N)c2ccccc21	i	i	i	nt	i	i
O=C(NC1CCCC1)N1CCCCN2[C@H](CO)[C@H](c3ccc(-c4cncnc4)cc3)[C@@H]2C1	nt	nt	nt	103	i	nt
CCC(=O)Nc1ccc2c(c1)C(=O)N(C)C[C@H](OC)[C@H](C)CN(C(=O)CN(C)C)[C@@H](C)CO2	nt	nt	nt	nt	i	nt
C=CCn1c(COc2ccccc2)nc2ccccc21	i	i	i	i	-27	i
CCCCNC(=S)Nc1ccccc1Cc1ccccc1	i	i	i	i	-43	i
COc1ccc2c3c(n(C)c2c1)[C@H](CO)N(C(=O)CN(C)C)CC31CN(C(=O)CN(C)C)C1	nt	nt	nt	nt	i	nt
O=C(N[C@@H]1CC[C@@H](CCNS(=O)(=O)c2ccc(F)cc2)O[C@@H]1CO)C1CCCC1	nt	nt	nt	i	i	nt
Cc1cc(-c2ccccc2)n2ncc(-c3ccccc3)c2n1	i	i	i	nt	i	i
O=C(O)C1CCCCC1C(=O)Nc1ccc(OCc2ccccc2)cc1 (stereo not drawn)	i	i	i	i	-24	i
CC(C)(C)C1CCC(OCC(O)CN2CCN(c3ccccn3)CC2)CC1 (stereo not drawn)	i	i	i	nt	-35.4	i
COc1cccc(S(=O)(=O)N2CCCCN3[C@H](CO)[C@H](c4ccc(C#CC(C)C)cc4)[C@H]3C2)c1	nt	nt	nt	i	i	nt
O=C(O)[C@H]1CCCC[C@H]1C(=O)Nc1ccc(Nc2ccccc2)cc1	i	i	i	i	nt	i
CCc1ccc2[nH]c(=O)c(C3C(C#N)=C(N)Oc4c3ccc3cccnc43)cc2c1 (stereo not drawn)	i	i	43.8	i	nt	i
O=C(NCc1nc2ccccc2[nH]1)C1=C[C@H](C2CC2)C[C@H](OCc2ccc(CO)cc2)O1	i	i	i	81!	i	i
CCc1nnc(NC(=O)CC(C)c2ccccc2)s1 (stereo not drawn)	i	36	i	i	i	i
C[C@@H]1CCCCO[C@@H](CN(C)C(=O)Cc2ccccc2)[C@H](C)CN([C@H](C)CO)C(=O)c2cc(NS(=O)(=O)c3cn(C)cn3)ccc2O1	nt	nt	nt	i	i	nt
SMILES	iPSC survival up	SKN-1 inh	DAGLB inh	Cneo AK release	Ecoli rRNA inh	MT1-MMP act inh
C[C@@H]1CN([C@@H](C)CO)S(=O)(=O)c2ccc(C3=CCCC3)cc2O[C@@H]1CN(C)C(=O)c1ccccc1	nt	nt	nt	i	i	nt
O=C(COc1ccccc1Cl)Nc1cccc(S(=O)(=O)N2CCCC2)c1	i	i	i	i	-34	i
C/C=C/c1ccc2c(c1)O[C@@H](CN(C)C(=O)COC)[C@@H](C)CN([C@H](C)CO)S2(=O)=O	nt	nt	nt	i	i	nt
CSc1ccccc1NC(=O)CN(C)CC(=O)Nc1ccc(S(=O)(=O)N2CCCC2)cc1	i	i	i	i	i	i
CCCNC(=O)Nc1ccc2c(c1)OC[C@@H](C)N(C(=O)CC)C[C@@H](C)[C@H](OC)CN(C)C2=O	nt	nt	nt	nt	i	nt
COc1ccc(COCC23N=C4SCCCN4[C@H](c4ccccc4O2)[C@H]3COC(=O)c2ccccc2)cc1	nt	nt	nt	i	nt	nt
COc1ccc(NC(=O)Nc2ccc3c(c2)C(=O)N([C@@H](C)CO)C[C@H](C)[C@H](CN(C)C(=O)c2ccccc2)OCCCC[C@@H](C)O3)cc1	nt	nt	nt	i	i	nt

Assay outcomes (PubChem)
